What was measured:
[1] = target: T1, Estrogen receptor (Homo sapiens) (UniProt P03372); experiment: Relative binding affinity of E isomers to human ERalpha-HBD at 4C compared to [3H]-estradiol
T1 sequence (whole entry): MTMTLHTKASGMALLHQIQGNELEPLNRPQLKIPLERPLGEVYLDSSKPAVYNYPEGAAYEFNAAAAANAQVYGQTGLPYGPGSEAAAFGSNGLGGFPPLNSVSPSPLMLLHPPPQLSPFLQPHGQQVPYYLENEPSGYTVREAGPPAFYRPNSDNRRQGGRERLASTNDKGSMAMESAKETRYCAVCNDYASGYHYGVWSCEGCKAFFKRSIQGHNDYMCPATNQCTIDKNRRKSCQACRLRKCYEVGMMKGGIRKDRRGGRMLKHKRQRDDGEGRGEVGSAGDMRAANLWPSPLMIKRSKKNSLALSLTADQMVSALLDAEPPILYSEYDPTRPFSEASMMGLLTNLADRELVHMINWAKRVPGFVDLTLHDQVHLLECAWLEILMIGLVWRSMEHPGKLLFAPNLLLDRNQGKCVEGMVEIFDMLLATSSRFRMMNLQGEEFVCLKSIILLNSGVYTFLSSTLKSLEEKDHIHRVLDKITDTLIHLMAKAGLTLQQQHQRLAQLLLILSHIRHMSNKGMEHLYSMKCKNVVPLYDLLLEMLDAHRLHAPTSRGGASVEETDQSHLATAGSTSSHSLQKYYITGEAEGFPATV

[2] = target: T1, Estrogen receptor (Homo sapiens); experiment: Relative binding affinity of Z isomers to human ERalpha-HBD at 4C compared to [3H]estradiol
How it was run: (§1)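 ERα-HBD (33 kDa) expressed in BL21 cells, induced with 0.6 mM IPTG for 3 h at room temperature. Lysed by sonication in Tris/NaCl/EDTA/DTT/1 M urea buffer, pH 7.4, clarified at 30000g, and diluted to 50 nM ER. […] Bound and free separated with dextran-coated charcoal. RBA = 100×[E]/[C], from 50% inhibition on a best-fit curve.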

[3] = target: T1, Estrogen receptor (Homo sapiens); experiment: Relative binding affinity of E isomers to human ERalpha-HBD at 25 degree C compared to [3H]estradiol
[4] = target: T1, Estrogen receptor (Homo sapiens); experiment: Relative binding affinity of Z isomers to human ERalpha-HBD at 25 degree C compared to [3H]estradiol; how it was run: as §1
[5] = target: T2, Estrogen receptor (Rattus norvegicus) (UniProt P06211+Q62986); experiment: Effective dose of E-isomer in rat uterotrophic growth assay compared to 10 nmol estradiol; type: functional
[6] = target: T2, Estrogen receptor (Rattus norvegicus); experiment: Effective dose of Z-isomer in rat uterotrophic growth assay compared to 10 nmol estradiol; type: functional

RBA [1] [%] | RBA [2] [%] | RBA [3] [%] | RBA [4] [%] | ED50 [5] [nmol] | ED50 [6] [nmol] | Compound
 | 22 |  | 26 |  |  | C[C@]12CC[C@@H]3c4ccc(O)cc4CC[C@H]3[C@@H]1CC[C@@]2(O)/C=C\c1ccc(N)cc1
24 | 43 | 22 | 44 | 72 | 2.3 | C[C@]12CC[C@@H]3c4ccc(O)cc4CC[C@H]3[C@@H]1CC[C@@]2(O)/C=C\c1ccc(F)cc1
10 | 10 | 18 | 9 | 5.5 | 4.2 | Cc1ccc(/C=C\[C@]2(O)CC[C@H]3[C@@H]4CCc5cc(O)ccc5[C@H]4CC[C@@]32C)cc1

Second part, the compound before the results:

Compound | RBA [1] [%] | RBA [2] [%] | RBA [3] [%] | RBA [4] [%] | ED50 [5] [nmol] | ED50 [6] [nmol]
C[C@]12CC[C@@H]3c4ccc(O)cc4CC[C@H]3[C@@H]1CC[C@@]2(O)/C=C\c1ccc(O)cc1 | 21 | 12 | 25 | 25 |  | 
COc1ccc(/C=C\[C@]2(O)CC[C@H]3[C@@H]4CCc5cc(O)ccc5[C@H]4CC[C@@]32C)cc1 | 36 | 20 | 32 | 39 |  | 
C[C@]12CC[C@@H]3c4ccc(O)cc4CC[C@H]3[C@@H]1CC[C@@]2(O)/C=C\c1ccccc1 | 16 | 57 | 9 | 66 |  | 
C[C@]12CC[C@@H]3c4ccc(O)cc4CC[C@H]3[C@@H]1CC[C@@]2(O)/C=C\c1ccc(C#N)cc1 | 9 | 20 | 27 | 12 |  | 
CC(=O)c1ccc(/C=C\[C@]2(O)CC[C@H]3[C@@H]4CCc5cc(O)ccc5[C@H]4CC[C@@]32C)cc1 | 53 | 22 | 60 | 29 |  | 
C[C@]12CC[C@@H]3c4ccc(O)cc4CC[C@H]3[C@@H]1CC[C@@]2(O)/C=C\c1ccc(C(F)(F)F)cc1 | 5 | 5 | 8 | 9 | 10.6 | 1.1

— ChEMBL document CHEMBL1140290, “Synthesis and evaluation of (17alpha,20Z)-21-(4-substituted-phenyl)-19-norpregna-1,3,5(10),20-tetraene-3,17beta-diols as ligands for the estrogen receptor-alpha hormone binding domain: comparison with 20E-isomers” (J Med Chem, 2005)
